What all share (format): functional
Experiment [1] deals with Oryctolagus cuniculus. Kind of experiment: Number of rabbits convulsed at 0.5 mg/kg, iv out of 1 rabbit tested. The method in brief:
(§1)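 Adult tetrahydrocannabinol-seizure susceptible (THC-SS) rabbits, 2–4 kg, dosed intravenously with cannabinoid in 10% polysorbate 80/90% physiological saline. Presence or absence of behavioral convulsion was recorded within 20 min. Animals were reused for several compounds or doses, with at least 7 days between trials and treatments given in random order. Every rabbit also received 0.05 mg/kg Δ9-THC at least once. Aim was four rabbits per dose.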

Experiment [2] has as its system Oryctolagus cuniculus. Kind of experiment: Number of rabbits convulsed at 1 mg/kg, iv out of 4 rabbits tested. The method in brief: as §1
Experiment [3] concerns Oryctolagus cuniculus. Kind of experiment: Number of rabbits convulsed at 2 mg/kg, iv out of 2 rabbits tested. The method in brief: as §1
Experiment [4] concerns Oryctolagus cuniculus. As to the kind of experiment: Number of rabbits convulsed at 4 mg/kg, iv out of 1 rabbit tested. The essentials:
as §1

For experiment [5], the system named is Oryctolagus cuniculus. Kind of experiment: Number of rabbits convulsed at 0.25 mg/kg, iv out of 1 rabbits tested. The essentials:
as §1

The test system of experiment [6] is Oryctolagus cuniculus. Kind of experiment: Number of rabbits convulsed at 0.5 mg/kg, iv out of 1 rabbits tested. The method in brief: as §1
The subject of experiment [7] is Oryctolagus cuniculus. Kind of experiment: Number of rabbits convulsed at 0.01 mg/kg, iv out of 4 rabbits tested. The essentials:
as §1

Experiment [8] concerns Oryctolagus cuniculus. Kind of experiment: Number of rabbits convulsed at 0.05 mg/kg, iv out of 4 rabbits tested. The essentials: as §1
The test system of experiment [9] is Oryctolagus cuniculus. As to the kind of experiment: Number of rabbits convulsed at 1 mg/kg, iv out of 1 rabbits tested. The method in brief: as §1
For experiment [10], the system named is Oryctolagus cuniculus. As to the kind of experiment: Number of rabbits convulsed at 0.5 mg/kg, iv out of 4 rabbits tested. The essentials: as §1
In experiment [11] the test system is Oryctolagus cuniculus. Kind of experiment: Number of rabbits convulsed at 0.9 mg/kg, iv out of 3 rabbits tested. The essentials: as §1
Experiment [12] has as its system Oryctolagus cuniculus. As to the kind of experiment: Number of rabbits convulsed at 20 mg/kg, iv out of 3 rabbits tested. The essentials: as §1
In experiment [13] the test system is Oryctolagus cuniculus. As to the kind of experiment: Number of rabbits convulsed at 0.1 mg/kg, iv out of 4 rabbits tested. The method in brief: as §1
Experiment [14] relates to Oryctolagus cuniculus. Kind of experiment: Number of rabbits convulsed at 0.005 mg/kg, iv out of 4 rabbits tested. The essentials:
as §1

Experiment [15] deals with Oryctolagus cuniculus. Kind of experiment: Number of rabbits convulsed at 0.1 mg/kg, iv out of 2 rabbits tested. The essentials:
as §1

Experiment [16] has as its system Oryctolagus cuniculus. Kind of experiment: Number of rabbits convulsed at 0.5 mg/kg, iv out of 3 rabbits tested. The essentials: as §1
The subject of experiment [17] is Oryctolagus cuniculus. Kind of experiment: Number of rabbits convulsed at 0.9 mg/kg, iv out of 4 rabbits tested. The method in brief:
as §1

The test system of experiment [18] is Oryctolagus cuniculus. As to the kind of experiment: Number of rabbits convulsed at 0.1 mg/kg, iv out of 1 rabbits tested. The essentials: as §1
For experiment [19], the system named is Oryctolagus cuniculus. As to the kind of experiment: Number of rabbits convulsed at 0.9 mg/kg, iv out of 1 rabbits tested. The essentials:
as §1

Experiment [20] deals with Oryctolagus cuniculus. As to the kind of experiment: Number of rabbits convulsed at 20 mg/kg, iv out of 2 rabbits tested. The essentials:
as §1

Experiment [21] concerns Oryctolagus cuniculus. As to the kind of experiment: Number of rabbits convulsed at 1 mg/kg, iv out of 3 rabbits tested. The essentials: as §1
The test system of experiment [22] is Oryctolagus cuniculus. As to the kind of experiment: Number of rabbits convulsed at 10 mg/kg, iv out of 1 rabbit tested. The essentials: as §1
Experiment [23] deals with Oryctolagus cuniculus. As to the kind of experiment: Number of rabbits convulsed at 5 mg/kg, iv out of 1 rabbit tested. The method in brief: as §1
Experiment [24] deals with Oryctolagus cuniculus. Kind of experiment: Number of rabbits convulsed at 0.05 mg/kg, iv out of 3 rabbits tested. The method in brief: as §1
Experiment [25] deals with Oryctolagus cuniculus. As to the kind of experiment: Number of rabbits convulsed at 5 mg/kg, iv out of 1 rabbits tested. The essentials:
as §1

For experiment [26], the system named is Oryctolagus cuniculus. As to the kind of experiment: Number of rabbits convulsed at 10 mg/kg, iv out of 1 rabbits tested. The method in brief:
as §1

The test system of experiment [27] is Oryctolagus cuniculus. As to the kind of experiment: Number of rabbits convulsed at 0.25 mg/kg, iv out of 5 rabbits tested. The essentials:
as §1

In experiment [28] the test system is Oryctolagus cuniculus. Kind of experiment: Number of rabbits convulsed at 20 mg/kg, iv out of 1 rabbits tested. The method in brief: as §1
In experiment [29] the test system is Oryctolagus cuniculus. As to the kind of experiment: Number of rabbits convulsed at 5 mg/kg, iv out of 4 rabbits tested. The method in brief: as §1
Experiment [30] has as its system Oryctolagus cuniculus. As to the kind of experiment: Number of rabbits convulsed at 0.5 mg/kg, iv out of 7 rabbits tested. The essentials: as §1
Experiment [31] relates to Oryctolagus cuniculus. As to the kind of experiment: Number of rabbits convulsed at 0.05 mg/kg, iv out of 2 rabbits tested. The essentials: as §1
The subject of experiment [32] is Oryctolagus cuniculus. Kind of experiment: Number of rabbits convulsed at 15 mg/kg, iv out of 1 rabbit tested. The essentials:
as §1

Experiment [33] has as its system Oryctolagus cuniculus. As to the kind of experiment: Number of rabbits convulsed at 20 mg/kg, iv out of 4 rabbits tested. The essentials: as §1
In experiment [34] the test system is Oryctolagus cuniculus. Kind of experiment: Number of rabbits convulsed at 8 mg/kg, iv out of 2 rabbits tested. The method in brief: as §1
The subject of experiment [35] is Oryctolagus cuniculus. Kind of experiment: Number of rabbits convulsed at 8 mg/kg, iv out of 1 rabbit tested. The method in brief: as §1
Experiment [36] has as its system Oryctolagus cuniculus. As to the kind of experiment: Number of rabbits convulsed at 15 mg/kg, iv out of 7 rabbits tested. The essentials:
as §1

The subject of experiment [37] is Oryctolagus cuniculus. Kind of experiment: Number of rabbits convulsed at 20 mg/kg, iv out of 6 rabbits tested. The method in brief:
as §1

The subject of experiment [38] is Oryctolagus cuniculus. Kind of experiment: Number of rabbits convulsed at 10 mg/kg, iv out of 6 rabbits tested. The essentials:
as §1

Experiment [39] deals with Oryctolagus cuniculus. As to the kind of experiment: Number of rabbits convulsed at 15 mg/kg, iv out of 10 rabbits tested. The essentials: as §1
For experiment [40], the system named is Oryctolagus cuniculus. As to the kind of experiment: Number of rabbits convulsed at 0.1 mg/kg, iv out of 10 rabbits tested. The essentials:
as §1

Experiment [41] has as its system Oryctolagus cuniculus. As to the kind of experiment: Number of rabbits convulsed at 0.5 mg/kg, iv out of 20 rabbits tested. The method in brief: as §1
The test system of experiment [42] is Oryctolagus cuniculus. Kind of experiment: Number of rabbits convulsed at 0.9 mg/kg, iv out of 9 rabbits tested. The essentials:
as §1

Experiment [43] has as its system Oryctolagus cuniculus. Kind of experiment: Number of rabbits convulsed at 0.05 mg/kg, iv out of 14 rabbits tested. The method in brief:
as §1

On to `CCCCCc1cc(O)c2c(c1)OC(C)(C)c1ccc(CO)cc1-2`, for which the “No. of rabbits convulsed” value in [1] was 0; in experiment [2] it was 1; in [3], 2; in [4], 1.

On to `CCCCCc1cc(O)c2c(c1)OC(C)(C)[C@@H]1CC=C(CO)CC21` (some centres not stated), for which the “No. of rabbits convulsed” value in [5] was 1; in experiment [6], 1; in experiment [7], 2; in experiment [8], 4; in [9], 1.

For the compound `CCCCCc1cc(O)c2c(c1)OC(C)(C)[C@@H]1C[C@H](O)C(C)=CC21` (some centres not stated), the entries for the “No. of rabbits convulsed” value in experiment [7] and in experiment [8] were 2 and 4, respectively.

With `CCCCCc1cc(O)c2c(c1)OC(C)(C)[C@@H]1CC=C(C=O)CC21` (some centres not stated), the “No. of rabbits convulsed” value in experiment [10] came out at 4; in [7], 0; in experiment [8], 4.

For `CCCCCc1cc(O)c2c(c1)OC(C)(C)C1=C2CCCC1`, the “No. of rabbits convulsed” value in [11] was 0; in experiment [12], 1.

As to `CCCCCCC(C)(C)c1cc(O)c2c(c1)OC(C)(C)[C@@H]1CCC(=O)CC21` (some centres not stated), the figures for the “No. of rabbits convulsed” value in [13], in [14] and in experiment [7] were 4, 3 and 4, respectively.

Consider `CCCCCc1cc(O)c2c(c1)OC(C)(C)C1=C2CC(C)CC1` (configuration not stated), for which the “No. of rabbits convulsed” value in experiment [15] is listed as 0; in experiment [16], 2; in [17], 4.

As to `CCCCCc1cc(O)c2c(c1)OC(C)(C)[C@@H]1C[C@@H](O)C(C)=CC21` (some centres not stated), the “No. of rabbits convulsed” value in experiment [18], in experiment [19] and in experiment [20] was 0 each time.

Take `CCCCCc1cc(O)c2c(c1)OC(C)(C)[C@@H]1CC=C(C(=O)O)CC21` (some centres not stated): the “No. of rabbits convulsed” value in experiment [21] came out at 0; in experiment [22], 0; in [20], 2; in experiment [23] it was 0.

Take `CCCCCC(C)C(C)c1cc(O)c2c(c1)OC(C)(C)[C@@H]1CC=C(C)CC21` (some centres not stated): the “No. of rabbits convulsed” value in [7] and in [24] was 3 each time.

As for `CCCCCc1cc(O)c2c(c1)OC(C)(C)[C@@H]1CCC(C)CC21` (some centres not stated), the “No. of rabbits convulsed” value in [18] is reported as 1; in [6] it was 1; in experiment [21], 3; in experiment [25] it was 1; in experiment [8], 2.

In the case of `CCCCC(O)c1cc(O)c2c(c1)OC(C)(C)c1ccc(C)cc1-2` (configuration not stated), the “No. of rabbits convulsed” value in [26] and in experiment [25] was 0 each time.

Consider `CC1=CC2c3c(O)cc(CCCCCO)cc3OC(C)(C)[C@@H]2CC1` (some centres not stated), for which the “No. of rabbits convulsed” value in [13] amounted to 4; in [8], 2.

Regarding `CCCCCc1cc(O)c2c(c1)OC(C)(C)[C@@H]1CCC(CO)=CC21` (some centres not stated), the “No. of rabbits convulsed” value was determined as 4 in [13], 5 in [27], 3 in experiment [7] and 4 in experiment [8].

`CCCCCc1cc(O)c2c(c1)OC(C)(C)[C@@H]1CC=C(C)CC21` (single isomer, unassigned; (+)): the “No. of rabbits convulsed” value came out at 1 in experiment [28] and 2 in experiment [29].

For the compound `CCCCCc1cc(O)c2c(c1)OC(C)(C)[C@@H]1CC=C(C)CC21` (single isomer, unassigned; (-)), the “No. of rabbits convulsed” value in [13] turned out to be 4; in [30] it was 7; in experiment [8], 2.

Take `CC(=O)Oc1cc(OC(C)CCCc2ccccc2)cc2c1[C@@H]1C[C@H](O)CC[C@H]1[C@H](C)N2` (single isomer, unassigned; (-)) [NANTRADOL]: the “No. of rabbits convulsed” value in experiment [31] is given as 2; in experiment [8], 3.

As for `CCCCCc1cc(O)c2c(c1)OC(C)(CCC=C(C)C)C=C2` (configuration not stated) [CANNABICHROMENE], the “No. of rabbits convulsed” value in experiment [32] is listed as 0; in [33], 1; in experiment [34], 0.

Regarding `CCCCCc1cc(O)c2c(c1)OC1(C)CCC3C1C2C3(C)C` (configuration not stated) [CANNABICYCLOL], the “No. of rabbits convulsed” value in experiment [20] and in experiment [35] was 0 each time.

In the case of `C=C(C)[C@@H]1CCC(C)=C[C@H]1c1c(O)cc(CCCCC)cc1O` [CANNABIDIOL], the “No. of rabbits convulsed” value in [36] and in experiment [37] was 0 in each case.

On to `CCCCCc1cc(O)c2c(c1)OC(C)(C)c1ccc(C)cc1-2` [CANNABINOL], for which the “No. of rabbits convulsed” value in experiment [38] turned out to be 4; in experiment [39], 10.

Consider `CCCCCc1cc(O)c2c(c1)OC(C)(C)[C@@H]1CCC(C)=C[C@@H]21` [DRONABINOL], for which the “No. of rabbits convulsed” value in experiment [40] was 10; in experiment [41] it was 20; in experiment [42], 9; in [26], 1; in experiment [7] it was 0; in experiment [43], 14.

As to `CCCCCc1cc(O)cc(O)c1` [WHILE OLIVETOL], in experiment [33], the “No. of rabbits convulsed” value is 0.

Source of the values: ChEMBL document CHEMBL1122061, “Use of a potential rabbit model for structure--behavioral activity studies of cannabinoids” (1982).
